Where “and” joins values, the source holds several entries; their conditions need not be identical. Identical values can stand only once.
target: Endothelial PAS domain-containing protein 1 (Homo sapiens) (UniProt Q99814); assay: HIF-1a and HIF-2a reporter inhibitors, SAR follow-up, cell-based, luminescence, MIAPaCa-2, 786-0, panel (AID 652011); conditions: MIAPaCa-2/PANC HIF reporter, luciferase luminescence, desferoxamine, overnight, HIF2a PANC, run 2; at 99 µM (top of the series)
In short: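 Probe or stimulus: desferoxamine stimulus / Schedule: overnight compound incubation at 37 °C, 10 min reagent / Dosing: compounds from 10 mM and 0.3125 mM stocks, 1% DMSO final / Signal: luciferase luminescence with One-Glo reagent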

Endothelial PAS domain-containing protein 1 (Homo sapiens), sequence (Q99814 whole entry, looked up, the tested form may be a part): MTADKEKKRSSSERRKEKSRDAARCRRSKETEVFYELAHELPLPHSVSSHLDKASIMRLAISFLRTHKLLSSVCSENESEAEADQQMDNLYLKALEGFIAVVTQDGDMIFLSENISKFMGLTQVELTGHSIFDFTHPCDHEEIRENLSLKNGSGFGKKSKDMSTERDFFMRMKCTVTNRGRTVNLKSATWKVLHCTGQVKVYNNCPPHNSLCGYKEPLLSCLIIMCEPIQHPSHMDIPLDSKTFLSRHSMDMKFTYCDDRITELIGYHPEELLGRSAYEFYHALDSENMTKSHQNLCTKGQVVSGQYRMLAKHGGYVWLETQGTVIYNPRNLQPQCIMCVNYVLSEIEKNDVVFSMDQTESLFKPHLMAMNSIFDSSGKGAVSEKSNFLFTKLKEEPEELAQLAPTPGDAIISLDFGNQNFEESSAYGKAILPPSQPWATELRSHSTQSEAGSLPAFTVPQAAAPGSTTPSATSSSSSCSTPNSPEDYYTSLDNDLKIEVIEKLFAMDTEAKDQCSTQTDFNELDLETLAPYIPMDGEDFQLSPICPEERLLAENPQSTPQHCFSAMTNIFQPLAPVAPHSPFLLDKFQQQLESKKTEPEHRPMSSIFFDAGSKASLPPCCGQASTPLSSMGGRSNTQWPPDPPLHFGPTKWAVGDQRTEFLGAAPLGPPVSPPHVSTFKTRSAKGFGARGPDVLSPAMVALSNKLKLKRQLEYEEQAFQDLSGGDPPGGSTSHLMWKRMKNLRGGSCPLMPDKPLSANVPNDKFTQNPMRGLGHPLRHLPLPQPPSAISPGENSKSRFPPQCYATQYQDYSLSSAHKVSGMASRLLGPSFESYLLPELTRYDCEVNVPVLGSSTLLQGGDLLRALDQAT

Row | Structure (SMILES) | inhibition
1 | CC(C)(C)c1ccc(-c2noc(CCC(=O)NC3CCCCC3)n2)cc1 | 104%
2 | CC(C)(C)c1ccc(-c2noc(CCC(=O)Nc3cccnc3)n2)cc1 | 126%
3 | CCNC(=O)CCc1nc(-c2cccc(C)c2)no1 | -15.7%
4 | CCCNC(=O)CCc1nc(-c2ccc(C(C)(C)C)cc2)no1 | 73%
5 | CC(C)c1ccc(-c2noc(CCC(=O)NC(C)(C)C)n2)cc1 | 90%
6 | CNC(=O)CCc1nc(-c2ccccc2)no1 | -73.5% and 30.8%
7 | CC(C)(C)c1ccc(-c2noc(CCC(=O)N3CCOCC3)n2)cc1 | 32.4%
8 | CCNC(=O)CCc1nc(-c2ccc(CC)cc2)no1 | -47%
9 | CN(C)C(=O)CCc1nc(-c2ccc(C(C)(C)C)cc2)no1 | 42.5% and -5.18%
10 | CC(C)(C)c1ccc(-c2noc(CCC(=O)NC3CCCC3)n2)cc1 | 121%
11 | CC(C)(C)c1ccc(-c2noc(CCC(=O)NCC3CCCO3)n2)cc1 (stereo unspecified) | 16.7%
12 | CC(C)(C)c1ccc(-c2noc(CCC(=O)Nc3ccccc3)n2)cc1 | 128%
13 | CNC(=O)CCc1nc(-c2ccc(OC)cc2)no1 | -21.8%
14 | CCc1ccc(-c2noc(CCC(=O)NC3CC3)n2)cc1 | -46.2%
15 | CCOc1ccccc1NC(=O)CCc1nc(-c2ccc(C(C)(C)C)cc2)no1 | 112%
16 | CCCCc1ccc(-c2noc(CCC(=O)NC3CC3)n2)cc1 | 16%

Row | Structure (SMILES) | inhibition
17 | CCc1ccc(-c2noc(CCC(=O)NC(C)CC)n2)cc1 (stereo unspecified) | -30.6%
18 | CC(C)(C)c1ccc(-c2noc(CCC(=O)NC3CCC3)n2)cc1 | 90.3%
19 | O=C(CCc1nc(-c2ccccc2)no1)NC1CC1 | 56.6%
20 | CCNC(=O)CCc1nc(-c2ccc(C(C)C)cc2)no1 | -41.3%
21 | CCNC(=O)CCc1nc(-c2cccc(F)c2)no1 | -6.32%
22 | CCCCc1ccc(-c2noc(CCC(=O)NC(C)(C)C)n2)cc1 | 89%
23 | CCNC(=O)CCc1nc(-c2ccc(C(C)(C)C)cc2)no1 | 84.7% and 55.9%
24 | CC(C)(C)NC(=O)CCc1nc(-c2ccc(C(C)(C)C)cc2)no1 | 102%
25 | CC(C)(C)c1ccc(-c2noc(CCC(=O)N3CCCCC3)n2)cc1 | 106%
26 | CCOc1ccc(-c2noc(CCC(=O)O)n2)cc1 | 109%
27 | O=C(O)CCc1nc(-c2ccccc2)no1 | 45.4%
28 | CNC(=O)CCc1nc(-c2ccc(C(C)C)cc2)no1 | 8.04%
29 | CC(C)NC(=O)CCc1nc(-c2ccc(C(C)(C)C)cc2)no1 | 64.9%
30 | CCc1ccc(-c2noc(CCC(=O)NC)n2)cc1 | -49.2%
31 | CC(C)(C)c1ccc(-c2noc(CCC(=O)NCc3ccco3)n2)cc1 | 99.3% and 99%

From PubChem BioAssay AID652011 (Sanford-Burnham Center for Chemical Genomics, 2013)
